Results collected from several papers.
Compare with care: the assays were run in different laboratories.
Target: Aurora kinase B (AURKB, Homo sapiens, UniProt Q96GD4)

Compound	test	setting	measurement	result
C#Cc1cc(-c2cc(Nc3nc(N[C@@H](C)c4ccc(F)cn4)ncc3Cl)n[nH]2)ccc1C=O	enzyme activity, inhibitor	0.2 µM	inhibition	16.6%
N#Cc1ccc(NC(=O)Nc2ccccc2)cc1	cell-free assay, competition with immobilised ligand	25 µM	remaining binding	82%
CN1CCN(C(=O)c2ccc(NC(=O)Nc3ccc(N(C)c4ccnc(Nc5ccc(CS(C)(=O)=O)cc5)n4)cc3)cc2)CC1	binding, competition with immobilised ligand	1 µM	remaining binding	0.4%
Cc1cc(O)c(-c2ccc([C@@H](C)CN(C)C)cc2)c2c1[nH]c(=O)c1sccc12	enzyme activity, inhibitor	0.1 µM	inhibition	21.5%
COc1ccc2oc(-c3ccc4nc(N)oc4c3)c/c(=N\c3ccccc3NC(=O)CCN)c2c1	cell-free assay	1 µM	remaining signal	99%
CO[C@@H]1[C@H](N(C)C(=O)c2ccccc2)C[C@H]2O[C@]1(C)n1c3ccccc3c3c4c(c5c6ccccc6n2c5c31)C(=O)NC4	enzyme activity, inhibitor	1 µM	inhibition	94%
C#Cc1cnc(Nc2ccnc(CO)c2)nc1Nc1ccccc1S(C)(=O)=NC#N (stereo not drawn)	cell-free assay	1 µM	remaining signal	< 10%
C[C@H]1CC[C@H](n2c3cnccc3c3cnc(Nc4ccc5c(n4)CCN(C(=O)CO)C5)nc32)CC1	cell-free assay, competition with immobilised ligand	1 µM	remaining binding	34%
CCCCC(=O)Nc1ccc(-c2ccc3ncn(CCC)c(=O)c3c2)cn1	binding, competition with immobilised ligand	0.5 µM	remaining binding	76%
CC(=O)ON=C1C=CC(=C(C#N)c2ccccc2)C=C1	enzyme activity, inhibitor, ADP detection	2 µM	activity vs control	96%
C=CC(=O)N1CCC([C@@H]2CCNc3c(C(N)=O)c(-c4ccc(Oc5ccccc5)cc4)nn32)CC1	enzyme activity, inhibitor	1 µM	inhibition	14%
C1=C/COCc2cc(ccc2OCCN2CCCC2)Nc2nccc(n2)-c2cccc(c2)COC/1	binding	0.1 µM	remaining binding	100%
